Reference: ChEMBL document CHEMBL2417498, “Design and synthesis of 6,7-methylenedioxy-4-substituted phenylquinolin-2(1H)-one derivatives as novel anticancer agents that induce apoptosis with cell cycle arrest at G2/M phase” (Bioorg Med Chem, 2013)
Active and inactive are the calls of the source. No cut-off for these calls is given here.

How the values were obtained:
HL-60 [1] = test: Cell cycle arrest in human HL60 cells assessed as accumulation at S phase at 0.5 uM after 24 hrs by propidium iodide staining-based FACS analysis (reference value: 49.69%); format: functional
SK-OV-3 = test: Cytotoxicity against human SKOV3 cells after 48 hrs by MTT assay; format: functional, cell-based; settings: SK-OV-3, 48 h
How it was run: (§1)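 Log-phase tumour cells grown in RPMI-1640 with 10% FBS, penicillin/streptomycin and 1% L-glutamine at 37 °C, 5% CO2. Cells treated with vehicle or a range of concentrations for 48 h. Growth measured by MTT reduction, absorbance at 570 nm. IC50 is the concentration giving 50% proliferation inhibition, from 3 independent experiments.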

MCF7 = test: Cytotoxicity against human MCF7 cells after 48 hrs by MTT assay; format: functional, cell-based; settings: MCF7, 48 h; how it was run: as §1
HL-60 [2] = test: Decrease in CDK1 expression in human HL60 cells after 24 hrs by Western blot analysis; format: functional, cell-based
How it was run: (§2)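 HL-60 cells treated 24 h at the indicated concentrations, harvested, lysed (30 min on ice, 12,000 g spin), protein by Bradford; samples run on 10% SDS-PAGE, transferred to nitrocellulose, immunodetected by chemiluminescence.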

[3] = Cell cycle arrest in human H460 cells assessed as accumulation at G0/G1 phase at 1 uM after 24 hrs by propidium iodide staining-based FACS analysis (reference value: 46.19%); format: functional; settings: NCI-H460
How it was run: (§3)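 H460 cells treated 24 h with 1.0, 2.5 or 5.0 µM; washed in PBS, fixed overnight in 70% ice-cold ethanol at −20 °C, stained 30 min in the dark with 0.1% Triton X-100, 0.2 mg/mL RNase and 20 µg/mL propidium iodide; DNA content by flow cytometry, phase distribution from histogram modelling.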

HL-60 [4] = test: Cell cycle arrest in human HL60 cells assessed as accumulation at G2/M phase at 1 uM after 24 hrs by propidium iodide staining-based FACS analysis (reference value: 10.51%); format: functional
NCI-H460 [5] = test: Increase in CDK1 expression in human H460 cells after 24 hrs by Western blot analysis; format: functional, cell-based
How it was run: (§4)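 H460 cells exposed 24 h at the indicated concentrations; lysates cleared at 12,000 g, protein quantified by Bradford, resolved on 10% SDS-polyacrylamide gels, blotted to nitrocellulose and detected by chemiluminescence.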

NCI-H460 [6] = test: Induction of apoptosis in human H460 cells assessed as appearance of apoptotic bodies at 1 to 5 uM after 24 hrs by Hoechst 33258 staining-based microscopy; format: functional, cell-based
How it was run: (§5)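 H460 plated at 5×10⁴ cells/well and incubated 24 h with 1.0, 2.5 or 5.0 µM; stained with 5 µg/mL Hoechst 33258 for 10 min, washed twice in PBS, fixed in 4% paraformaldehyde 10 min at 25 °C; nuclei scored for chromatin condensation, fragmentation and apoptotic bodies by fluorescence microscopy; 0.1% DMSO control.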

[7] = Cell cycle arrest in human H460 cells assessed as accumulation at sub G1 phase at 5 uM after 24 hrs by propidium iodide staining-based FACS analysis (reference value: 3.07%); format: functional; settings: NCI-H460; how it was run: as §3
HL-60 [8] = test: Cell cycle arrest in human HL60 cells assessed as accumulation at S phase at 0.25 uM after 24 hrs by propidium iodide staining-based FACS analysis (reference value: 49.69%); format: functional
Detroit 551 = test: Cytotoxicity against human Detroit 551 cells after 48 hrs by MTT assay; format: cell-based; settings: Detroit 551, 48 h
How it was run: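 Detroit 551 normal skin cells and Hep 3B hepatoma cells grown in DMEM with 10% FBS, penicillin/streptomycin and 1% L-glutamine at 37 °C, 5% CO2. Log-phase cells treated with vehicle or a range of concentrations for 48 h. MTT reduction read at 570 nm. IC50 (50% proliferation inhibition) taken from 3 independent experiments.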

COLO 205 = test: Cytotoxicity against human COLO205 cells after 48 hrs by MTT assay; format: functional, cell-based; settings: COLO 205, 48 h; how it was run: as §1
HL-60 [9] = test: Cell cycle arrest in human HL60 cells assessed as accumulation at sub G1 phase at 0.25 uM after 24 hrs by propidium iodide staining-based FACS analysis (reference value: 0.35%); format: functional
[10] = Cell cycle arrest in human H460 cells assessed as accumulation at G0/G1 phase at 2.5 uM after 24 hrs by propidium iodide staining-based FACS analysis (reference value: 46.19%); format: functional; settings: NCI-H460; how it was run: as §3
[11] = Cell cycle arrest in human H460 cells assessed as accumulation at G2/M phase at 1 uM after 24 hrs by propidium iodide staining-based FACS analysis (reference value: 10.73%); format: functional; settings: NCI-H460; how it was run: as §3
HL-60 [12] = test: Cell cycle arrest in human HL60 cells assessed as accumulation at G0/G1 phase at 0.5 uM after 24 hrs by propidium iodide staining-based FACS analysis (reference value: 39.80%); format: functional
[13] = Cytotoxicity against human H460 cells after 48 hrs by MTT assay; format: functional, cell-based; settings: NCI-H460, 48 h; how it was run: as §1
[14] = Cell cycle arrest in human H460 cells assessed as accumulation at G0/G1 phase at 5 uM after 24 hrs by propidium iodide staining-based FACS analysis (reference value: 46.19%); format: functional; settings: NCI-H460; how it was run: as §3
NCI-H460 [15] = test: Induction of apoptosis in human H460 cells assessed as appearance of nuclear fragmentation at 1 to 5 uM after 24 hrs by Hoechst 33258 staining-based microscopy; format: functional, cell-based; how it was run: as §5
[16] = Cell cycle arrest in human H460 cells assessed as accumulation at G2/M phase at 2.5 uM after 24 hrs by propidium iodide staining-based FACS analysis (reference value: 10.73%); format: functional; settings: NCI-H460; how it was run: as §3
HL-60 [17] = test: Induction of apoptosis in human HL60 cells assessed as appearance of nuclear fragmentation at 0.25 to 1 uM after 24 hrs by Hoechst 33258 staining-based microscopy; format: functional, cell-based
How it was run: (§6)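 HL-60 seeded at 1×10⁵ cells/well, treated 24 h with 0.25, 0.5 or 1.0 µM; nuclei stained 10 min with 5 µg/mL Hoechst 33258, PBS-washed twice, fixed 10 min in 4% PFA at 25 °C; apoptotic morphology imaged by fluorescence microscopy against 0.1% DMSO-treated cells.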

HL-60 [18] = test: Induction of apoptosis in human HL60 cells assessed as caspase3 cleavage at 0.25 to 1 uM by Western blot analysis; format: functional, cell-based; how it was run: as §2
HL-60 [19] = test: Induction of apoptosis in human HL60 cells assessed as chromatin condensation at 0.25 to 1 uM after 24 hrs by Hoechst 33258 staining-based microscopy; format: functional, cell-based; how it was run: as §6
NCI-H460 [20] = test: Induction of apoptosis in human H460 cells assessed as caspase3 cleavage at 1 to 5 uM by Western blot analysis; format: functional, cell-based; how it was run: as §4
NCI-H460 [21] = test: Induction of apoptosis in human H460 cells assessed as chromatin condensation at 1 to 5 uM after 24 hrs by Hoechst 33258 staining-based microscopy; format: functional, cell-based; how it was run: as §5
HL-60 [22] = test: Cell cycle arrest in human HL60 cells assessed as accumulation at G2/M phase at 0.5 uM after 24 hrs by propidium iodide staining-based FACS analysis (reference value: 10.51%); format: functional
HL-60 [23] = test: Increase in cyclin B1 expression in human HL60 cells at 0.25 to 1 uM after 24 hrs by Western blot analysis; format: functional, cell-based; how it was run: as §2
[24] = Cytotoxicity against human 2774 cells after 48 hrs by MTT assay; format: functional, cell-based
[25] = Cell cycle arrest in human H460 cells assessed as accumulation at S phase at 5 uM after 24 hrs by propidium iodide staining-based FACS analysis (reference value: 43.08%); format: functional; settings: NCI-H460; how it was run: as §3

`COc1ccc(-c2cc(=O)[nH]c3cc4c(cc23)OCO4)c(OC)c1` showed an Activity (HL-60 [1]) of 30.16%, an IC50 (SK-OV-3) of 400 nM and an IC50 (MCF7) of 6000 nM. For the same compound, the Activity (HL-60 [2]) was “Dose-dependent effect”, the Activity [3] was 1.57% and the Activity (HL-60 [4]) was 40.54%. The Activity (NCI-H460 [5]) was “Dose-dependent effect”, the Activity (NCI-H460 [6]) was “Active” and the Activity [7] was 11.2%. For the same compound, the Activity (HL-60 [8]) was 46.76%, the IC50 (Detroit 551) was > 25000 nM and the IC50 (COLO 205) was 7400 nM. It also gave an Activity (HL-60 [9]) of 13.88%, an Activity [10] of 9.6% and an Activity [11] of 54.4%. The Activity (HL-60 [12]) was 44.82%, the IC50 [13] was 900 nM and the Activity [14] was 9.37%. The Activity (NCI-H460 [15]) was “Active”, the Activity [16] was 71.6% and the Activity (HL-60 [17]) was “Active”. The Activity (HL-60 [18]) was “Active”, the Activity (HL-60 [19]) was “Active” and the Activity (NCI-H460 [20]) was “Active”. The Activity (NCI-H460 [21]) was “Active”, the Activity (HL-60 [22]) was 25.02% and the Activity (HL-60 [23]) was “Active”. The IC50 [24] was 400 nM and the Activity [25] was 22.4%.
